Results as given in PubChem BioAssay AID2509 (Broad Institute, 2010).
The source made the active and inactive calls.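 How the source made its calls: active means compounds cutting phorbol ester driven platelet P-selectin display by over 50% in every run; inconclusive means over 50% in some runs but not others; inactive means 50% or less in every run.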

Tested on: human washed platelets, PMA-induced P-selectin, flow cytometry
Assay: inhibitors of PMA-stimulated platelet P-selectin exposure, selectivity assay for platelet activation inhibitor project, cell-based, fluorescence, flow cytometry, platelets (AID 2509)
Conditions: at 30 µM; hits give high values
Procedure, shortened: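 Test system: platelets, PMA-induced surface P-selectin expression. Probe or stimulus: PMA at 5 nM, platelet activating stimulus. Timing: compound 20 min before PMA, 15 min stimulation, 20 min staining. Technique: flow cytometry with PE-conjugated anti-P-selectin antibody.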

| Structure (SMILES) | inhibition |
| --- | --- |
| C/C(=N/NC(=O)C1CCCC1)c1ccc(NC(=O)C(F)(F)F)cc1 | 9.5% (inactive) |
| Cc1ccc(-n2c(N)c(C#N)c(-c3ccccc3)c(C#N)c2=O)cc1 | 5.5% (inactive) |
